# Assay results: ChEMBL document CHEMBL4513216, “Probing the Open Global Health Chemical Diversity Library for Multistage-Active Starting Points for Next-Generation Antimalarials” (ACS Infect Dis, 2020)
# Assay: Toxicity liver stage against HepG2, at 10uM
# Type: cell-based
# Set-up: test concentration 10 uM, cell line HepG2-A16-CD81EGFP
# Settings: human, HepG2-A16-CD81EGFP cells; read-out: INHIBITION
# Outline: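 Uninfected HepG2-A16-CD81EGFP cells, 3 × 10^3 per well, 1536-well, plated on prespotted compound at 10 μM final, parasite-free screening media added to match infected plates; puromycin 10 μM positive, DMSO 0.5% negative; run in parallel with 48 h PbLuc assay at 37 °C, 5% CO2; viability by CellTiter-Glo luminescence, normalized to controls.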
row,SMILES,cytotoxicity at 10 µM
1,CC(C)N1CC(c2ncc(-c3ccc4c(c3)OCCO4)[nH]2)CC1=O (stereo not drawn),0.166%
2,CCn1cnnc1C1CCN(C(=O)c2cccc3c2ccn3C)CC1,-8%
3,OCC1CCCN1c1cc(NCCc2nccs2)ncn1 (stereo not drawn),4.58%
4,FC(F)(F)c1ccc(CN2CCN(Cc3cscn3)CC2)cc1,-4.94%
5,CN1C(=O)CC(c2cnn(C)c2)C12CCN(C(=O)c1ccco1)CC2 (stereo not drawn),-75.5%
6,COCCN1C(=O)CO[C@H]2CN(CCCc3ccccc3)C[C@H]21,52.8%
7,CN(Cc1cccs1)C(=O)CN(C)C1CCc2ccccc21 (stereo not drawn),10.1%
8,CN(C)c1ccc(C(=O)N2CCCN(Cc3cscn3)CC2)nn1,-9.39%
9,O=C(NCc1ccccc1CN1CCCCCC1)Nc1nncs1,4.22%
10,O=C(CCc1cccs1)N1CCC(N2CCNC2=O)CC1,5.37%
11,Cn1nc(-c2ccccc2)c(Cl)c1C(=O)O,-45%
12,Cc1ncc(CN2CCC(c3ccnn3C)CC2)n1-c1ccccc1,19.1%
13,COc1ccccc1CC1CCCN(CC(=O)N2CCOCC2)C1 (stereo not drawn),7.87%
14,CC(C)c1ncc(Cl)c(C(=O)N2CCCN3CCCC3C2)n1 (stereo not drawn),-10.2%
15,CNC(=O)N1C[C@@H]2C[C@H](C(=O)NCc3cccnc3)[C@H](C1)O2,6.43%
16,COc1cccc(CCn2ccnc2-c2cn(C3CCNCC3)nn2)c1,-7.23%
17,CCC1CN(CCCO)c2ccccc2O1 (stereo not drawn),-7.24%
18,COC(=O)c1cnc(/C=C/c2ccc(C(=O)O)cc2)s1,2.56%
19,Cc1cccc(S(=O)(=O)N2C[C@@H]3C[C@H](C(=O)NCC4CC4)[C@H](C2)O3)c1,-2.35%
20,COc1cccc([C@@]2(O)CC[C@@H]3CN(C(=O)c4ccn(C)n4)C[C@@H]32)c1,2%
21,Cc1ccnc(N2CCN(Cc3ccccc3)CC(O)C2)c1 (stereo not drawn),-1.88%
22,Cc1cc(C(=O)NC2=NCCS2)c(C)n1-c1ccccn1,6.25%
23,Cc1nc(CN2CCCC(c3nccs3)C2)cs1 (stereo not drawn),2.3%

row,SMILES,cytotoxicity at 10 µM
1,Cc1cccc(OC2CCN(C(=O)Cn3ccc4ccccc43)CC2)n1,1.53%
2,CC(C)COC(=O)N1CC(=O)N(CCCc2ccccc2)CC(O)C1 (stereo not drawn),0.853%
3,O=C(CNC(=O)c1ccc2c(c1)CCC2)NCCNc1ncccn1,-6.5%
4,CC(NC(=O)NCc1ccccn1)c1ccc2c(c1)CCC(=O)N2 (stereo not drawn),7.47%
5,O=S(=O)(N1CCOCC1)N1CCCC(c2ccccn2)C1 (stereo not drawn),2.23%
6,NCCC(=O)N1CCC2(CC1)CN(C(=O)Cc1ccc(Cl)cc1)CCO2,2.24%
7,CC(C)N(C)CCNC(=O)N1CCN(Cc2ccon2)CC1,-1.58%
8,Cc1cc(C(=O)N2CCC(c3nccn3Cc3ccncc3)CC2)no1,-15.7%
9,OC1CCN(Cc2ccc(CNc3ccc(Cl)cn3)cc2)CC1,0.313%
10,CC(C)(C)n1nc(C2CC2)cc1C(=O)NC1CCN(CC(N)=O)CC1,-2.06%
11,CN1CC(c2ccccc2)CC12CCN(C(=O)c1cncc(Cl)c1)CC2 (stereo not drawn),-12.6%
12,CC(=O)N1CCC2(CC1)c1ncc(-c3ccccc3)n1CCN2C,-104%
13,Oc1cc(CCC2CCCCN2)cc(-c2cccnc2)c1 (stereo not drawn),4.11%
14,NC(=O)C(NC(=O)c1ccc(NC2CC2)nc1)c1ccccc1 (stereo not drawn),10.8%
15,COCCOCC(=O)NC(C#N)c1ccccc1C (stereo not drawn),-1.65%
16,CS(=O)(=O)c1ccc2c(c1)N(C(=O)Cc1cccc(F)c1)CCC2,14.9%
17,CCCSCC(=O)Nc1ncn(CC(=O)N2CCCCCC2)n1,-3.91%
18,CC(=O)c1cn(CC(=O)N2CCCC(O)(CO)C2)c2ccccc12 (stereo not drawn),-4.87%
19,COc1ccc(C2CCN(CCCC#N)CC2)cc1,-9.89%
20,Cc1cc(C)n(C2CCCN(C(=O)c3cc(C(N)=O)cs3)C2)n1 (stereo not drawn),-11.4%
21,COCc1ccccc1CNC(=O)CN1CCCC1c1noc(C)n1 (stereo not drawn),1.13%
22,CCc1c(C)nn(C)c1NC(=O)N1CCCOC(Cn2cccn2)C1 (stereo not drawn),-8.14%
23,CC(C)N1CCC(c2cnc(-c3cn[nH]c3)cn2)CC1,5.36%

row,SMILES,cytotoxicity at 10 µM
1,Cn1nc2c(cc1=O)CN(CC(=O)Nc1nncs1)CC2,-9.55%
2,CC(C)CC(C)N(C)C(=O)CCn1cccn1 (stereo not drawn),0.395%
3,CC(=O)N1CCCCCC1C1CCN(Cc2nnc(C(C)(C)C)o2)CC1 (stereo not drawn),-42.3%
4,CCN(CC(=O)NC)C(=O)Cc1csc(C(C)C)n1,-3.61%
5,Clc1ccc(C2NCCc3cc4c(cc32)OCCO4)cc1 (stereo not drawn),-16.3%
6,COc1cc(CN2CC[C@@]3(CCCO3)[C@@H](O)C2)ccc1F,-3.14%
7,CCCC1(CO)CCCN(C(=O)CCCn2nc(C)cc2C)C1 (stereo not drawn),-9.53%
8,CCc1noc(-c2cccc(C(=O)O)c2)n1,-8.24%
9,CCCc1n[nH]c(C2CN(CCCS(C)(=O)=O)CCO2)n1 (stereo not drawn),-2.38%
10,Cc1ccccc1CCCN1CCS(=O)(=O)CC1C (stereo not drawn),1.57%
11,CS(=O)(=O)c1ccc(OCCNCc2cccc(Cl)c2)cc1,-4.43%
12,O=C(Cc1ccc2c(c1)CCO2)Nc1cccnc1-n1cncn1,3.94%
13,COCC1c2nnn(CC3CC3)c2CCN1C(=O)c1sccc1C (stereo not drawn),-147%
14,O=C(Nc1cnc2n1CCCC2)c1cccc(NC(=O)C2CCCC2)c1,-5.09%
15,Cc1nc(CN2CCN(c3ccc(SC(C)C)nn3)CC2)cs1,5.71%
16,Cc1cncc(NCc2ccccc2N2CCOCC2)c1,6.02%
17,CS(=O)(=O)C1=C(O)C(=O)N(c2ccccc2)C1c1ccccc1 (stereo not drawn),-1.06%
18,O=S(=O)(c1cccs1)N1CC[C@H]2[C@H]1CCN2c1ncccn1,-0.861%
19,CC(C)C1CN(C(=O)c2cccs2)CCS1 (stereo not drawn),1.24%
20,COc1ccc(Cl)cc1C(=O)N(C)Cc1cc(C)on1,-22.9%
21,Cc1cn(-c2ccccc2)nc1NS(=O)(=O)c1cccc(C(=O)O)c1,-10.3%
22,Cc1csc(NC(=O)CN(C)CC2CCCN2c2cccnn2)n1 (stereo not drawn),-5.82%
23,Fc1cccnc1Oc1cc(F)c(CN2CCCC2)c(Cl)c1,3.3%

row,SMILES,cytotoxicity at 10 µM
1,CCS(=O)(=O)N1CCCC(c2ccnc(N(C)C)c2)C1 (stereo not drawn),-5.16%
2,Cc1nccc(CNc2cc(N3CCCC3CO)ncn2)n1 (stereo not drawn),-14%
3,O=C(CCCn1cncn1)NC1(c2ccc(Cl)cc2)CCC1,6.66%
4,O=c1[nH]c(CN2CCN(CC(F)(F)F)CC2)nc2ccccc12,10.2%
5,CN1CCN(C(=O)Cc2ccccn2)Cc2cccnc21,-7.01%
6,CNS(=O)(=O)CCCN1CCN(C(C#N)c2ccccc2)CC1 (stereo not drawn),7.7%
7,CCc1csc(C2CCCN(C(=O)c3ccncc3)C2)n1 (stereo not drawn),5.9%
8,O=C1CSC(c2ccc(O)c(Cl)c2)c2c(n(C3CCOCC3)[nH]c2=O)N1 (stereo not drawn),-3.08%
9,CN1CCCC(c2n[nH]c3ncccc23)C1 (stereo not drawn),-3.35%
10,Cc1cnn(CC2CN(Cc3cccc(C(N)=O)c3)CCO2)c1 (stereo not drawn),-1.52%
11,Cc1cc(C(=O)N2CCC3(CCC(=O)N(CC(N)=O)C3)CC2)ccc1O,-7.5%
12,Cc1cccc(NC2CCN(C(=O)Nc3cc(F)ccc3F)CC2)n1,-10.7%
13,CCNc1ncc(C(=O)NCc2csc(-c3ncccn3)n2)cn1,6.59%
14,O=C(NCC1CCCN1Cc1ccccc1)NCC1(O)CCC1 (stereo not drawn),-9.17%
15,O=C(CN1CCCC1Cn1cccn1)NC1CCOCC1 (stereo not drawn),-23.2%
16,CCCn1c(NCCc2ccccc2)nc2c(C)nn(C)c2c1=O,66.4%
17,Cc1cc(C)nc(N2CCC(NCCSc3nnnn3C)CC2)n1,-6.88%
18,O=C1CC2(CCCNC2)C(=O)N1Cc1ccc(F)cc1 (stereo not drawn),1.65%
19,O=C(NCc1nnc2ccccn12)N1CCOC(c2ccsc2)C1 (stereo not drawn),0.305%
20,COc1ccc(C(=O)N(C)Cc2nnc3ccccn23)c(OC)c1,-3.03%
21,CCOCCN1CCN(CCOCC(F)(F)F)CC1,1.83%
22,CN(C)C(=O)CC1CC2(CCN(CC3CC3)CC2)c2cc(F)ccc21 (stereo not drawn),3.37%
23,c1coc(-c2nc(CN3CCn4c(nnc4C4CC4)C3)cs2)c1,-4.64%

row,SMILES,cytotoxicity at 10 µM
1,Cn1c(-c2ccccc2)nn(CCNS(=O)(=O)c2ccccc2Cl)c1=O,-2.85%
2,O=C(CC1CC1)N1CCC2(CC1)CN(c1ncc(F)cn1)CCO2,-72.8%
3,CN(Cc1ccccc1)CC(C)(C)NC(=O)c1cnns1,-3.67%
4,CCc1cc(O)n2nc(C3CCN(C(=O)c4cccnc4)CC3)cc2n1,7.09%
5,O=C(NCCCN1CCN(c2ncccn2)CC1)NCC1CCOC1 (stereo not drawn),-56.6%
6,COCCN(CCOC)c1ncccc1I,-2.69%
7,Cc1cc(N2CCCC(c3n[nH]c4ncccc34)C2)ncn1 (stereo not drawn),-3.22%
8,O=C(c1ccc(OCC2CC2)nc1)N1CCCC(n2ccnc2)C1 (stereo not drawn),-9.16%
9,CCc1ccc2c(C3CN(CC4CCC4)C3)ncn2c1,7.11%
10,Cc1ccc(C(=O)NCC2COCCO2)c(=O)[nH]1 (stereo not drawn),10.9%
11,CCN1CCCC1CNCc1cc2cc(C)c(C)cc2[nH]c1=O (stereo not drawn),-6.69%
12,CC1=C[C@@H](CNS(C)(=O)=O)[C@H](C(C)C)C[C@H]1CC(=O)NCCN(C)C,0.559%
13,CCc1cnc(C)nc1NCCN1CCC(O)CC1,1.78%
14,CCN1CC2(CC1=O)CN(Cc1cnn(C)c1)CCN(C(C)=O)C2 (stereo not drawn),-12.5%
15,Cc1nn(Cc2ccc(C(=O)NCCCN3CCCC3=O)o2)c(C)c1Cl,-10.2%
16,Cn1cnnc1C1CCCN(C(=O)c2cc(C3CC3)on2)C1 (stereo not drawn),5.14%
17,Cc1cnn(CCNCC(=O)NCc2ccccc2)c1,-4.25%
18,CC(C)(C)NC(=O)CNc1ccc(C#N)c(C(F)(F)F)c1,-1.28%
19,O=C(NCC1CC2(CO1)CN(Cc1cccs1)C2)C1CCC1 (stereo not drawn),-94.1%
20,COCCNc1nc2c(c(N3CCn4nc(C)cc4C3)n1)CCNCC2,7.8%
21,CC(NCC1CCS(=O)(=O)CC1)c1cccc(OC(F)F)c1 (stereo not drawn),-5.16%
